Assay results taken from ChEMBL document CHEMBL1121465 (J Med Chem, 1980).

What was measured:
Mus musculus [1] = organism: Mus musculus; assay: Effective dose which decreases the 50% of the lethality induced by bicuculline in mice; type: functional
In short: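 Mice given ip serial doses 30 min before iv bicuculline at 0.9 mg/kg, 10 animals per drug per dose per experiment. ED50, the dose protecting half the mice from lethality, derived by log-probit plot.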

Mus musculus [2] = organism: Mus musculus; assay: Effective dose which decreases the 50% of the convulsions induced by bicuculline in mice; type: functional
[3] = target: GABA-A receptor; anion channel; assay: Displacement of [3H]gamma-amino butyric acid from Gamma-aminobutyric acid (GABA-A) receptor of rat brain
Mus musculus [4] = assay: Lethal dose which causes death in 50% of the mice within 48 hr of ip administration; type: functional
In short: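 Male albino CD1 mice (18–22 g) dosed intraperitoneally, then returned to home cages, 10 per cage. Deaths per dose were counted at 48 h. LD50 was estimated on log-probit paper.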

[5] = target: GABA-A receptor; anion channel; assay: Displacement of [3H]gamma-amino butyric acid from Gamma-aminobutyric acid (GABA-A) receptor of human cerebellar cortex preparation

| Compound | ED50 (Mus musculus [1]) [mg/kg] | ED50 (Mus musculus [2]) [mg/kg] | Ki [3] [nM] | LD50 (Mus musculus [4]) [mg/kg] | Ki [5] [nM] |
| --- | --- | --- | --- | --- | --- |
| O=C([O-])CCC/N=C(\c1ccc(Cl)cc1)c1cc(F)ccc1O.[Na+] | 70 | 15 | 590 | 420 | 680 |
| NCc1cc(=O)[nH]o1 [MUSCIMOL] | > 2 | 0.25 | 4 | 17 | 11 |
| O=C1NC(=O)C(c2ccccc2)(c2ccccc2)N1 [PHENYTOIN] | 50 | – | > 100000 | 250 | – |
| NC(=O)CCC/N=C(\c1ccc(Cl)cc1)c1cc(F)ccc1O [PROGABIDE] | 65 | 20 | 14000 | 900 | 40000 |
| CCCC(CCC)C(=O)[O-].[Na+] [VALPROATE SODIUM] | 130 | 33 | > 100000 | 1000 | > 100000 |
